# Reference: ChEMBL document CHEMBL4308835, “Fluorine-Substituted Pyrrolo[2,3- d]Pyrimidine Analogues with Tumor Targeting via Cellular Uptake by Folate Receptor α and the Proton-Coupled Folate Transporter and Inhibition of de Novo Purine Nucleotide Biosynthesis” (J Med Chem, 2018)
# Active and inactive are the calls of the source. No cut-off for these calls is given here.
# What was measured:
# [1] = system: IGROV-1; assay: Anticlonogenic activity against human IGROV1 cells incubated for 24 hrs followed by compound wash out and measured after 10 days by methylene blue staining-based assay; format: functional, cell-based
# Procedure, shortened: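 IGROV1 cells plated in folate-free RPMI 1640 (pH 7.2), 10% dialyzed FBS, 25 nM LCV. After 24 h adherence, exposed to drug (0–20 μM) for 24 h at pH 6.8 (25 mM PIPES/25 mM HEPES). Washed, then grown drug-free at pH 7.2 (100 mM HEPES) with 25 nM LCV for up to 10 days at 37 °C. Colonies stained with methylene blue and counted electronically. Values normalized to vehicle controls. Triplicate experiments.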
# [2] = system: IGROV-1; assay: Antiproliferative activity against wild type human IGROV1 cells after 96 hrs by Cell-Titer Blue assay; format: functional, cell-based; details: IGROV-1, 96 h
# [3] = molecular target: T1, Proton-coupled folate transporter (Homo sapiens) (UniProt Q96NT5); assay: Inhibition of human PCFT expressed in Chinese hamster R2/PCFT4 cells assessed as reduction in [3H]MTX uptake at pH 5.5 at 1 to 10 uM measured over 2 mins; format: cell-based
# T1 sequence (whole entry): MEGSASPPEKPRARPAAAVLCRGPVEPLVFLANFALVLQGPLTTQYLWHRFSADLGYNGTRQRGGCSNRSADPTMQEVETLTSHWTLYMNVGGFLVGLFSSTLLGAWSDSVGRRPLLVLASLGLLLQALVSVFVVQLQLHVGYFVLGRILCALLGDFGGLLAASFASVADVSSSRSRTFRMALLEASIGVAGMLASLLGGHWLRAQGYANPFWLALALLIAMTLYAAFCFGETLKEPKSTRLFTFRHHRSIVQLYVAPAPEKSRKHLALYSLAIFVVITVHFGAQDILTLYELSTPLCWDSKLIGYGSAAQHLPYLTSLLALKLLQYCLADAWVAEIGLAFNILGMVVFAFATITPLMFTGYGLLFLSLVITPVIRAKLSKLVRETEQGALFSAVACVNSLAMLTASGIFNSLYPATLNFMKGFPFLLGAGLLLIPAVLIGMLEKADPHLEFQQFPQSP
# [4] = system: IGROV-1; assay: Antiproliferative activity against human IGROV1 cells harboring non targeted control shRNA sequence after 96 hrs by Cell-Titer Blue assay; format: functional, cell-based; details: IGROV-1, 96 h
# [5] = Toxicity in NCR SCID mouse xenografted with human IGROV1 cells at 32 mg/kg, iv treated once daily for 4 days per week for 3 weeks starting from 3 days post implantation; format: organism-based; details: in vivo
# Procedure, shortened: (§1)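 Female ICR SCID mice on a folate-deficient diet for 14 days before bilateral subcutaneous IGROV1 implants. Randomized at 5 mice/group. […] Body weights recorded daily; tumors measured twice weekly.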
# [6] = molecular target: T2, Reduced folate transporter (Homo sapiens) (UniProt P41440); assay: Inhibition of human RFC2 expressed in human HeLa R1-11 cells assessed as reduction in [3H]MTX uptake at pH 7.2 at 1 uM measured over 2 mins relative to control; format: cell-based
# T2 sequence (whole entry): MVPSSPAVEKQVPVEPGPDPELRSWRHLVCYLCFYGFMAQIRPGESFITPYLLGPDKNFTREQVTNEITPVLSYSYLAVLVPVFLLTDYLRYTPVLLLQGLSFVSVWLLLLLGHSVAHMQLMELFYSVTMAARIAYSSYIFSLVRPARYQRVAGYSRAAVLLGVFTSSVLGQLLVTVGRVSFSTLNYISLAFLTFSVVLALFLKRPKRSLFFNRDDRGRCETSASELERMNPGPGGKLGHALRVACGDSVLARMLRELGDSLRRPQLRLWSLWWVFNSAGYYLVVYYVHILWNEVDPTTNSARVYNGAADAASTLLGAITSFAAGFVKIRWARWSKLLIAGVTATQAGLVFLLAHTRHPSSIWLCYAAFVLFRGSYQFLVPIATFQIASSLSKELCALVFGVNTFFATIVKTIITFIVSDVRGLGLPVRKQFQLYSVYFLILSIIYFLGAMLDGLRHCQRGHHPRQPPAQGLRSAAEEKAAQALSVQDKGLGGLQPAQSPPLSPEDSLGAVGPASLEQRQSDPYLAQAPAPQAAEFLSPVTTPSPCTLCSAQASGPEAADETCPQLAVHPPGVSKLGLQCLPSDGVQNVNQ
# [7] = system: IGROV-1; assay: Antiproliferative activity against FRalpha […] human IGROV1 KD10 cells after 96 hrs by Cell-Titer Blue assay; format: functional, cell-based; details: IGROV-1, 96 h
# [8] = Antiproliferative activity in Chinese hamster R2 cells deficient in RFC, PCFT, and FRalpha assessed as reduction in cell growth after 96 hrs by Cell-Titer Blue assay; format: cell-based; details: Cricetulus griseus, R2, 96 h
# [9] = system: IGROV-1; assay: Antitumor activity against human IGROV1 cells xenografted in NCR SCID mouse assessed as time for tumor growth delay at 95 mg/kg, iv treated once daily for 4 days per week for 4 weeks starting from 3 days post implantation; format: functional; details: in the assay text read “32 mg/kg” for “95 mg/kg”
# Procedure, shortened: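 Female ICR SCID mice, 10 weeks old, kept on a folate-deficient diet for 14 days before bilateral subcutaneous IGROV1 implants; a control cohort was fed folate-replete chow. Randomized at 5 mice/group. […] Tumors measured twice weekly; body weights recorded daily.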
# [10] = Toxicity in NCR SCID mouse xenografted with human IGROV1 cells assessed as weight loss median nadir at 32 mg/kg, iv treated once daily for 4 days per week for 3 weeks starting from 3 days post implantation and measured at day 14 post last dose relative to control; format: organism-based; details: in vivo
# Procedure, shortened: (§2)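 Female ICR SCID mice (10 weeks, ~20 g) kept on folate-deficient diet ad libitum for 14 d before bilateral subcutaneous IGROV1 implantation; a control cohort was fed standard folate-replete chow. 5 mice/group, nonselectively randomized. […] Tumors measured twice weekly, body weights daily. T/C from median tumor burdens.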
# [11] = system: A2780; assay: Antiproliferative activity against human A2780 cells after 96 hrs by Cell-Titer Blue assay; format: functional, cell-based; details: A2780, 96 h
# [12] = system: IGROV-1; assay: Antitumor activity against human IGROV1 cells xenografted in NCR SCID mouse assessed as median tumor burden at 32 mg/kg, iv treated once daily for 4 days per week for 3 weeks starting from 3 days post implantation and measured at day 60 post last dose (reference value: 108 mg); format: functional; procedure, shortened: as §2
# [13] = molecular target: T2, Reduced folate transporter (Homo sapiens); assay: Inhibition of human RFC2 expressed in human HeLa R1-11 cells assessed as reduction in [3H]MTX uptake at pH 7.2 at 10 uM measured over 2 mins relative to control; format: cell-based
# [14] = Toxicity in NCR SCID mouse xenografted with human IGROV1 cells assessed as weight loss median nadir at 32 mg/kg, iv treated once daily for 4 days per week for 4 weeks starting from 3 days post implantation and measured after conclusion of therapy; format: organism-based; details: in vivo
# [15] = Toxicity in NCR SCID mouse xenografted with human IGROV1 cells assessed as weight loss median nadir at 32 mg/kg, iv treated once daily for 4 days per week for 3 weeks starting from 3 days post implantation and measured at day 18 post last dose relative to control; format: organism-based; details: in vivo; procedure, shortened: as §1
structure (smiles),measurement,setting,value
Nc1nc2[nH]c(CCCc3ccc(C(=O)N[C@@H](CCC(=O)O)C(=O)O)s3)cc2c(=O)[nH]1,IC50,[1],0.27 µM
same,IC50,[2],0.0167 µM
same,inhibition,[3],Active
same,IC50,[4],0.0101 µM
same,Activity,[5],Non-Toxic
same,inhibition,[6],inactive
same,IC50,[7],0.0746 µM
same,IC50,[8],0.355 µM
same,Time,[9],35 days
same,Activity,[10],15.7%
same,IC50,[11],0.0274 µM
same,Activity,[12],108 mg
same,inhibition,[13],inactive
same,Activity,[14],Non-Toxic
same,Activity,[15],12.1%
